Rows were chosen to be rich in hits. Some 3.4% of all compounds tested hit in one or more screens of this group.
DTT redox prof = compounds producing H2O2 with reducing agent – biochemical, NIH compound library profiling, artefact control for MLSCN library redox annotation, primary screen; AID 878, 2007; activation, % at 10 µM; DTT-dependent redox cycling H2O2, phenol red/HRP absorbance; 100% = 100 µM peroxide control, 0% = buffer; 200,000 tested, 0.03% active;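 active = activation of at least 50% relative to the plate's high and low controls in the primary single-dose screen; inactive = activation below 50%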;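 note: compound incubated with DTT at 0.8 mM final as the reducing agent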
PKD1 kinase inh = inhibitors of human PKD1 kinase, biochemical, fluorescence polarization. PKD1 kinase fluorescence polarization assay. inhibition, % (concentration not given with the values). AID 797, 2007. Serine/threonine-protein kinase D1 (Homo sapiens), Q15139. 200,000 tested, 0.056% active; in the data active = inhibition above about 50%
MDM2 E3 inh = MDM2-luciferase reporter signal enhancers, primary screen, MDM2 E3 ligase inhibitor project, cell-based, luminescence, 1536-well | E3 ubiquitin-protein ligase Mdm2 (Homo sapiens), Q00987 | cell-based MDM2 ubiquitination luciferase reporter, 2 h; 0 = plate control, 100 = twice control, blank-subtracted | signal enhancement, % at 5 µM | 210,000 tested, 0.11% active;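 active = signal enhancement of 30% or more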;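 note: luminescence tracks abundance of the self-degrading MDM2-luciferase fusion protein; higher signal means inhibition of MDM2 E3 ligase activity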
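system = mammalian cells stably expressing self-ubiquitinating, self-degrading MDM2 E3–luciferase fusion | quantity = 2000 cells per well seeded | incubation = 4 h cell settling then 2 h compound exposure, 37 °C | signal = SteadyLite luminescence, 15 min reagent step | benchmarks = plate control and blank wells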
Cl transport mod = KCC2 cotransporter modulators, thallium flux, primary screen, cell-based, HEK293 KCC2, FluoZin-2 fluorescence, MLSMR; KCC2 cells, thallium flux FluoZin-2 fluorescence; 190,000 tested, 2.2% active; AID 1456, 2008; Solute carrier family 12 member 5 (Homo sapiens), Q9H2X9; B-score of Tl+ flux slope (higher = more flux/activation; lower = inhibition) at 10 µM;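 active = thallium flux slope and its plate-corrected score both differing from the plate sample mean at a set confidence after two filtering rounds, in either direction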;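 note: slope of fluorescence scaled to starting intensity during 10 to 20 s after thallium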
p97 ATPase inh = inhibitors of human p97 ATPase, primary screen, biochemical; Transitional endoplasmic reticulum ATPase (Homo sapiens), P55072; recombinant p97 ATPase, Kinase-Glo ATP luminescence, 3 h; inhibition, % at 8 µM; 220,000 tested, 0.42% active; AID 1481, 2009; in the data active = inhibition above about 15%;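 note: 0% = DMSO vehicle and 100% = wells lacking enzyme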
ROMK mod = ROMK potassium channel modulators, primary screen, cell-based, thallium flux, MLSMR library | 130,000 tested, 2% active | B-score at 10 µM | Tet-inducible ROMK, thallium flux fluorescence; actives lie on both sides;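 active = signal ratio slope over the read window, or its plate-corrected B-score, at least 3 SD from the plate mean, either direction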;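 note: B-score of the F/F0 ratio slope over 7 to 12 s after thallium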
Target sequence (P48048 whole entry, looked up): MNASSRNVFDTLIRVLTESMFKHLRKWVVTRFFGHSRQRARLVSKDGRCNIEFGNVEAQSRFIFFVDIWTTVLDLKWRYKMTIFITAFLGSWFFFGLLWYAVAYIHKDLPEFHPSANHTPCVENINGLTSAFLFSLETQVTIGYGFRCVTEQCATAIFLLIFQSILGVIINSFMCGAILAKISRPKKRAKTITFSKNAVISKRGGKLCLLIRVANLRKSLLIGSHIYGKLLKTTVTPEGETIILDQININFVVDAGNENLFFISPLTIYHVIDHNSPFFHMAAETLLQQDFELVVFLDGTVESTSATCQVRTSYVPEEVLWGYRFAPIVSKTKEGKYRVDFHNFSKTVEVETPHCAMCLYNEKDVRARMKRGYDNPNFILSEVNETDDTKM
PKD FP artifact = fluorescence polarization interference in PKD1 assay, artefact control for PKD1 inhibitor project, biochemical, 140K library; PKD1 FP assay interference counter-screen; inhibition, % at 10 µM; shares compounds with PKD1 kinase inh; 85 tested, under 10 active; call rule not given here
* marks the source's active call; other numbers are inactive results.

How did O=C(NC(=S)Nc1cccc(C(F)(F)F)c1)c1csnn1 do in these assays?
DTT redox prof: 0; PKD1 kinase inh: -3; MDM2 E3 inh: -7; Cl transport mod: 59*; p97 ATPase inh: 5; ROMK mod: 8.8*

How did N#CC(C#N)=C1C=CC=CN1/C(=C\c1ccco1)C(=O)c1ccc(Br)cc1 do in these assays?
DTT redox prof: 0; PKD1 kinase inh: -14; MDM2 E3 inh: -10; Cl transport mod: 0.82; p97 ATPase inh: 3

How did O=C(c1ccc(C(F)(F)F)cc1)c1c[nH]c(C(=O)NCCCn2ccnc2)c1 do in these assays?
DTT redox prof: 20; PKD1 kinase inh: -5; MDM2 E3 inh: -4; Cl transport mod: 0.18; p97 ATPase inh: 1

What do the screens show for `Cc1sc2nc[nH]c(=S)c2c1-c1ccccc1`?
DTT redox prof: -2; PKD1 kinase inh: 3; MDM2 E3 inh: -5; Cl transport mod: 31*; p97 ATPase inh: 0; ROMK mod: 6.4*

How did CCOc1ccc(-c2nnc3sc(-c4ccccc4OC)nn23)cc1 do in these assays?
DTT redox prof: 1; PKD1 kinase inh: -3; Cl transport mod: 0.16; p97 ATPase inh: 11; ROMK mod: 3.3*

Results for Cc1cc(C)c2c(CC(=O)O)coc2c1 ?
DTT redox prof: -2; PKD1 kinase inh: -5; MDM2 E3 inh: -9; Cl transport mod: 1.8; p97 ATPase inh: 1

How did CCn1c(SC(C)C(=O)O)nc2sc3c(c2c1=O)CCC3 (centres undefined) do in these assays?
DTT redox prof: 0; PKD1 kinase inh: 6; MDM2 E3 inh: 1; Cl transport mod: 26*; p97 ATPase inh: 8; ROMK mod: 1.7

Results for Fc1cccc(Cl)c1/C=N/n1c(-c2cccnc2)n[nH]c1=S ?
DTT redox prof: -1; PKD1 kinase inh: -5; MDM2 E3 inh: 45*; Cl transport mod: 0.35; p97 ATPase inh: -3

How did O=C(NC(=S)Nc1ccccc1Cl)c1csnn1 do in these assays?
DTT redox prof: 3; PKD1 kinase inh: -19; MDM2 E3 inh: -12; Cl transport mod: 17*; p97 ATPase inh: 4

Results for Cn1c(=S)[nH]c2scc(-c3cccs3)c2c1=O ?
DTT redox prof: -1; PKD1 kinase inh: 5; MDM2 E3 inh: -14; Cl transport mod: 59*; p97 ATPase inh: -5; ROMK mod: 4*

What do the screens show for `COc1cc(C2=NOC(C(=O)NCc3ccco3)C2)cc(OC)c1OC` (centres undefined)?
DTT redox prof: 0; PKD1 kinase inh: 112*; MDM2 E3 inh: -14; p97 ATPase inh: 3; ROMK mod: -0.044; PKD FP artifact: -11

What do the screens show for `CSc1ccc(N/N=C(/C#N)S(=O)(=O)C(C)(C)C)cc1`?
DTT redox prof: 4; PKD1 kinase inh: -7; MDM2 E3 inh: -10; Cl transport mod: -4.6*; p97 ATPase inh: 2; ROMK mod: -3.2*

How did O=C(O)c1ccc2c(c1)SC1=NS(=O)(=O)CCN12 do in these assays?
MDM2 E3 inh: -13; Cl transport mod: -0.088; p97 ATPase inh: 11

Results for Cc1ccc(-n2ncc3c(SCc4ccccc4)ncnc32)cc1 ?
DTT redox prof: 3; PKD1 kinase inh: 9; MDM2 E3 inh: 10; Cl transport mod: 22*; p97 ATPase inh: 1; ROMK mod: 0.2

How did COc1cc(Br)cc2cc(C(=O)N3CCN(c4ccccn4)CC3)c(=O)oc12 do in these assays?
DTT redox prof: 0; PKD1 kinase inh: -1; MDM2 E3 inh: -14; p97 ATPase inh: 0; ROMK mod: 0.5

What do the screens show for `Cc1ccc(-c2csc3nc[nH]c(=S)c23)cc1`?
DTT redox prof: 0; PKD1 kinase inh: 0; MDM2 E3 inh: 2; Cl transport mod: 50*; p97 ATPase inh: 2; ROMK mod: 10*

What do the screens show for `COc1ccc(-c2cc(C(F)(F)F)nc(SCC(=O)NCc3cnn(C)c3C)n2)cc1OC`?
DTT redox prof: 0; PKD1 kinase inh: -5; MDM2 E3 inh: 35*; Cl transport mod: 0.52; p97 ATPase inh: -5; ROMK mod: 1.7

What do the screens show for `CCn1c(CSc2ncccn2)nnc1SCC(=O)N1CCc2ccccc21`?
DTT redox prof: 0; PKD1 kinase inh: 99*; MDM2 E3 inh: -11; Cl transport mod: -0.18; p97 ATPase inh: 3; ROMK mod: -1.3; PKD FP artifact: -13

Results for CC(C)CNC(=O)CSc1nc2scc(-c3ccccc3)c2c(=O)[nH]1 ?
DTT redox prof: 0; PKD1 kinase inh: -2; MDM2 E3 inh: -4; Cl transport mod: 0.11; p97 ATPase inh: 2; ROMK mod: -0.16

Results for CC1CCN(c2ccccc2NC(=S)NC(=O)c2cccs2)CC1 ?
DTT redox prof: 2; PKD1 kinase inh: -12; MDM2 E3 inh: -13; Cl transport mod: 9.5*; p97 ATPase inh: -3

Results for O=C(COC(=O)c1cc(NS(=O)(=O)c2cccs2)ccc1O)Nc1ccccc1 ?
Cl transport mod: 0.5; p97 ATPase inh: -4

What do the screens show for `O=C(NC(=S)Nc1cccnc1)c1cc2ccccc2o1`?
DTT redox prof: 0; PKD1 kinase inh: -2; MDM2 E3 inh: 0; Cl transport mod: 88*; p97 ATPase inh: 1; ROMK mod: 3.5*

How did Cc1cc(NC(=O)COC(=O)[C@H](C)NC(=O)c2ccccc2)no1 do in these assays?
DTT redox prof: 3; PKD1 kinase inh: -4; MDM2 E3 inh: -11; Cl transport mod: -0.98; p97 ATPase inh: 2

What do the screens show for `CC(C)CN(C(=O)COC(=O)c1cc2ccccc2oc1=O)C1CCS(=O)(=O)C1` (centres undefined)?
DTT redox prof: -2; PKD1 kinase inh: 11; MDM2 E3 inh: -2; Cl transport mod: -0.35; p97 ATPase inh: 4; ROMK mod: -0.98

How did CCCCc1nc(NCCNC(=O)c2ccco2)c(C#N)c2c1CSC(C)(C)C2 do in these assays?
DTT redox prof: 0; PKD1 kinase inh: -5; MDM2 E3 inh: -15; Cl transport mod: -2.9; p97 ATPase inh: -3; ROMK mod: -1.5

How did COc1ccccc1-c1c(C(F)(F)F)oc2cc(OC(=O)c3ccc([N+](=O)[O-])cc3)ccc2c1=O do in these assays?
DTT redox prof: 0; PKD1 kinase inh: 4; MDM2 E3 inh: -17; Cl transport mod: -0.024; p97 ATPase inh: -3
